In ChEMBL document CHEMBL4414644, “A New Approach of Mitigating CYP3A4 Induction Led to the Discovery of Potent Hepatitis B Virus (HBV) Capsid Inhibitor with Optimal ADMET Profiles” (J Med Chem, 2019):
Each block holds one molecule with its values, some of them ahead of it. Active and inactive are the calls of the source.

Assays:
[1] = Cytotoxicity in human HepDE19 cells assessed as reduction in cell viability incubated for 5 days by CCK8 assay; type: cell-based
Outline: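 HepDE19 cells were grown in DMEM-F12 with 10% FBS, penicillin/streptomycin and 0.5 mg/mL G418, then seeded at 5 × 10^3 cells/well. Compound exposure lasted 5 days. Viability was read with CCK-8 after 2 h at 37 °C, measuring OD450 and OD630. CC50 was the concentration killing 50% of cells; duplicate runs.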

[2] = Induction of CYP3A4 gene expression in cryopreserved human hepatocytes assessed as increase in CYP3A4 mRNA level at 10 uM incubated for 24 hrs by qRT-PCR analysis relative to rifampicin; type: ADME, cell-based
Outline: (§1)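 Cryopreserved hepatocytes from one human donor were seeded at 1 × 10^6 cells/mL and cultured 24 h in serum-free Williams E. Compounds at 0.1, 1.0 and 10 µM (0.1% DMSO) were added in triplicate for 24 h, with vehicle wells as negative controls. Positive controls were omeprazole for CYP1A2, phenobarbital for CYP2B6 and rifampicin for CYP3A4. mRNA was measured by TaqMan qRT-PCR normalised to PPIA (2^-ΔΔCT) and expressed as % of the positive control.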

[3] = AUC (0 to infinity) in BALB/c mouse at 1 mg/kg, iv by LC-MS/MS analysis; type: ADME, organism-based; parameters: dose 1 mg/kg, route intravenous, time infinity; conditions: in vivo
Outline: (§2)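 Female BALB/c mice (16–22 g; 12 animals) got a single IV dose of 1 mg/kg in 5% DMSO/40% PEG400/55% saline. Blood was taken into EDTA-K2 and spun at 2000 g for 5 min at 4 °C. Plasma was stored at -80 °C and quantified by LC–MS/MS. Parameters came from non-compartmental analysis, with BLQ values omitted.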

in vivo = conditions: BALB/c, mouse, liver/plasma, po, 3 mg/kg
Hepatitis B virus [4] = assay: Antiviral activity against HBV infected in BALB/c mouse hydrodynamic injection model hydrodynamically injected with replication-competent HBV DNA plasmid assessed as reduction in HBV DNA level in liver at 12 mg/kg, po BID for 5 days by RT-qPCR analysis; type: functional, organism-based
Outline: (§3)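 Used female BALB/c mice aged 6–8 weeks carrying an HBV genotype D genome delivered by tail-vein hydrodynamic plasmid injection. Animals received vehicle or drug orally at the stated frequency for 5 days. Plasma and liver were sampled at set time points, and HBV DNA was quantified by real-time qPCR. Error bars are SEM.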

[5] = Apparent partition coefficient, logD of the compound at pH 7.4; type: physicochemical; conditions: octanol/water
[6] = Plasma clearance in BALB/c mouse at 1 mg/kg, iv by LC-MS/MS analysis; type: ADME, organism-based; outline: as §2
[7] = Half life in BALB/c mouse at 1 mg/kg, iv by LC-MS/MS analysis; type: ADME, organism-based; conditions: in vivo; outline: as §2
Hepatitis B virus [8] = assay: Antiviral activity against HBV infected in BALB/c mouse hydrodynamic injection model hydrodynamically injected with replication-competent HBV DNA plasmid assessed as reduction in HBV DNA level in plasma at 12 mg/kg, po BID for 5 days by RT-qPCR analysis; type: functional, organism-based; outline: as §3
[9] = Induction of CYP1A2 gene expression in cryopreserved human hepatocytes assessed as increase in CYP1A2 mRNA level at 10 uM incubated for 24 hrs by qRT-PCR analysis relative to omeprazole; type: ADME, cell-based; outline: as §1
[10] = target: Voltage-gated inwardly rectifying potassium channel KCNH2 (Homo sapiens, UniProt Q12809); assay: Inhibition of human ERG
[11] = Induction of CYP1A2 gene expression in cryopreserved human hepatocytes assessed as increase in CYP1A2 mRNA level at 0.1 uM incubated for 24 hrs by qRT-PCR analysis relative to omeprazole; type: ADME, cell-based; outline: as §1
[12] = Permeability at 150 uM by PAMPA; type: ADME; conditions: read-out: permeability
Outline: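 PAMPA: DMSO stock was diluted to 150 µM (<2% DMSO) in donor buffer of 0.05 M MOPSO pH 6.5 with 0.5% glycocholic acid. The acceptor was 0.05 M MOPSO pH 6.5. The membrane was 10% egg lecithin with 0.5% cholesterol in dodecane. Donor and acceptor concentrations were read at start and at ~18 h; results in 10^-6 cm/s.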

[13] = Volume of distribution at steady state in BALB/c mouse at 1 mg/kg, iv by LC-MS/MS analysis; type: ADME, organism-based; conditions: in vivo, read-out: Vdss; outline: as §2
[14] = Unbound fraction in human plasma at 1000 nM incubated for 5 hrs by LC-MS/MS analysis detection based equilibrium dialysis assay; type: ADME, cell-free
Outline: (§4)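 Equilibrium dialysis of pooled plasma against Soerensen buffer pH 7.4 used a 12–14 kDa cutoff membrane. Compounds were run in cassettes of 2–5 at 1000 nM total, with diazepam as the membrane-integrity control. Dialysis ran 5 h at 37 °C under 5% CO2, followed by LC–MS/MS of both compartments. Unbound fraction is the average of 3 tests.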

Hepatitis B virus [15] = assay: Antiviral activity against HBV infected in BALB/c mouse hydrodynamic injection model hydrodynamically injected with replication-competent HBV DNA plasmid assessed as reduction in HBV DNA level in plasma at 3 mg/kg, po BID for 5 days by RT-qPCR analysis; type: functional, organism-based; outline: as §3
[16] = Induction of CYP2B6 gene expression in cryopreserved human hepatocytes assessed as increase in CYP2B6 mRNA level at 1 uM incubated for 24 hrs by qRT-PCR analysis relative to phenobarbital
[17] = Induction of CYP2B6 gene expression in cryopreserved human hepatocytes assessed as increase in CYP2B6 mRNA level at 10 uM incubated for 24 hrs by qRT-PCR analysis relative to phenobarbital
[18] = Induction of CYP3A4 gene expression in cryopreserved human hepatocytes assessed as increase in CYP3A4 mRNA level at 0.1 uM incubated for 24 hrs by qRT-PCR analysis relative to rifampicin; type: ADME, cell-based; outline: as §1
[19] = Drug metabolism in cryopreserved human hepatocytes assessed as glucuronide conjugation of carboxylic acid group at 1 uM incubated up to 120 mins by LC-MS/MS analysis; type: ADME, cell-based, Hepatocyte; conditions: 2 h
[20] = Toxicity in rat by 5-day mini-tox study; conditions: in vivo, 120 h
[21] = AUC (0 to infinity) in BALB/c mouse plasma at 3 mg/kg, po by LC-MS/MS analysis; type: ADME, organism-based; parameters: dose 3 mg/kg, route oral, time infinity
Outline: (§5)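 Female BALB/c mice (16–22 g; 21 animals) got a single oral dose of 3 mg/kg in 2% Klucel, Tween 80, 0.1% parabens in water. EDTA-K2 plasma was taken at each time point. Livers were harvested right after blood sampling, rinsed in cold saline, weighed and snap-frozen. Both matrices were quantified by LC–MS/MS and analysed non-compartmentally, omitting BLQs.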

[22] = Oral bioavailability in BALB/c mouse at 3 mg/kg by LC-MS/MS analysis; type: ADME, organism-based; conditions: in vivo; outline: as §5
Hepatitis B virus [23] = assay: Antiviral activity against HBV infected in BALB/c mouse hydrodynamic injection model hydrodynamically injected with replication-competent HBV DNA plasmid assessed as reduction in HBV DNA level in liver at 3 mg/kg, po BID for 5 days by RT-qPCR analysis; type: functional, organism-based; outline: as §3
[24] = AUC (0 to infinity) in BALB/c mouse liver at 3 mg/kg, po by LC-MS/MS analysis; type: ADME, organism-based; parameters: dose 3 mg/kg, route oral, time infinity; outline: as §5
[25] = Induction of CYP2B6 gene expression in cryopreserved human hepatocytes assessed as increase in CYP2B6 mRNA level at 0.1 uM incubated for 24 hrs by qRT-PCR analysis relative to phenobarbital
[26] = Ionization constant (base), pKa of the compound; type: physicochemical
[27] = Induction of CYP1A2 gene expression in cryopreserved human hepatocytes assessed as increase in CYP1A2 mRNA level at 1 uM incubated for 24 hrs by qRT-PCR analysis relative to omeprazole; type: ADME, cell-based; outline: as §1
[28] = Ionization constant (acid), pKa of the compound; type: physicochemical
[29] = Induction of CYP3A4 gene expression in cryopreserved human hepatocytes assessed as increase in CYP3A4 mRNA level at 1 uM incubated for 24 hrs by qRT-PCR analysis relative to rifampicin; type: ADME, cell-based; outline: as §1
[30] = Solubility in pH 6.5 phosphate buffer stirred for 1 hr and shaken for 2 hrs by HPLC-UV based LYSA solubility assay; type: physicochemical
Outline: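 Duplicate samples from 10 mM DMSO stock were dried, taken up in 0.05 M phosphate pH 6.5, stirred 1 h, shaken 2 h and left overnight. They were then filtered and the filtrate plus a 1/10 dilution analysed by HPLC-UV. Quantification used a four-point calibration; results in µg/mL.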

[31] = Cmax in BALB/c mouse at 3 mg/kg, po by LC-MS/MS analysis; type: ADME, organism-based; parameters: dose 3 mg/kg, route oral; conditions: in vivo; outline: as §5
[32] = Unbound fraction in mouse plasma at 1000 nM incubated for 5 hrs by LC-MS/MS analysis detection based equilibrium dialysis assay; type: ADME, cell-free; outline: as §4

Voltage-gated inwardly rectifying potassium channel KCNH2, sequence (Q12809 whole entry): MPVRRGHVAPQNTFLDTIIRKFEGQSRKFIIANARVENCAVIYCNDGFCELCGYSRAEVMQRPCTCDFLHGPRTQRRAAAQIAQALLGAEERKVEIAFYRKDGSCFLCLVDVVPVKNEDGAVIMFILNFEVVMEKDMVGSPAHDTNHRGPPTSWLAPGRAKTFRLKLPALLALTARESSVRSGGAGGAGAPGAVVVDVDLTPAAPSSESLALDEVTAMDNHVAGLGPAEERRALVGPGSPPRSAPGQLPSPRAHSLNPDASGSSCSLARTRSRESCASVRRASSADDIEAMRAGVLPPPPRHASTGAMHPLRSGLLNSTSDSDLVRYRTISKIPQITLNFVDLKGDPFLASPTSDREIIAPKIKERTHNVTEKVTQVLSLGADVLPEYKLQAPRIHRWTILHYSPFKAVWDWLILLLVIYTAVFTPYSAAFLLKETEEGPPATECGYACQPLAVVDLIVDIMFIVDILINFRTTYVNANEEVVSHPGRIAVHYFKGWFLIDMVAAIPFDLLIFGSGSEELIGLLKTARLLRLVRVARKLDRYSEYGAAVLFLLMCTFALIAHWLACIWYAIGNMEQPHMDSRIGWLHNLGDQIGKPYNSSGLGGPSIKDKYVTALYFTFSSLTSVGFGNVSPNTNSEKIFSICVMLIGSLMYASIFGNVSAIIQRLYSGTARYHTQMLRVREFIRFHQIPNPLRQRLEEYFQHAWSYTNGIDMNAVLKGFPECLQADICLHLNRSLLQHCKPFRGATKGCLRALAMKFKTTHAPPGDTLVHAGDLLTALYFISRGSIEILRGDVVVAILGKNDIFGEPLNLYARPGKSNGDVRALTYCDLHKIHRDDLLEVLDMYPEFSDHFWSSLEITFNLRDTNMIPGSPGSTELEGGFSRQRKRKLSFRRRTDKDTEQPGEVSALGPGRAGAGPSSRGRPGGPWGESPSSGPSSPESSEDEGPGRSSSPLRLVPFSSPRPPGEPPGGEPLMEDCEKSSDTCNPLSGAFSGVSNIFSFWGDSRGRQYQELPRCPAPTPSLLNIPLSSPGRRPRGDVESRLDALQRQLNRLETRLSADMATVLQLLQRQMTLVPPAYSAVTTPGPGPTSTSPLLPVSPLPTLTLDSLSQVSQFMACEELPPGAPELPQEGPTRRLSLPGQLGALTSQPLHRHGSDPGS

Structure (SMILES): COC(=O)C1=C(CN2CCOC[C@H]2C(=O)O)NC(c2nccs2)=N[C@H]1c1ccc(Cl)c(F)c1
- AUC(0-inf) [3]: 408 ng·h/mL
- Kp (in vivo): 38
- Activity (Hepatitis B virus [4]): Active
- logD [5]: 0.38
- CC50 at 120 h [1]: > 100 µM
- clearance [6]: 40.9 mL/min/kg
- half-life [7]: 2.3 h
- Activity [2]: 25%
- Activity (Hepatitis B virus [8]): Active
- Activity [9]: 1.7%
- inhibition (INH) [10]: Not Active
- Activity [11]: 1%
- Papp at 150 µM [12]: 2.4 ×10⁻⁶ cm/s
- Vd [13]: 2.7 L/kg
- fraction unbound at 5 h, 1 µM [14]: 0.031
- Activity (Hepatitis B virus [15]): Active
- Activity [16]: 1.5%
- Activity [17]: 1.4%
- Activity [18]: 2%
- Drug metabolism [19]: Metabolite_Detected
- Activity [20]: Non-Toxic
- AUC(0-inf) [21]: 527 ng·h/mL
- bioavailability [22]: 43.1%
- Activity (Hepatitis B virus [23]): Active
- AUC(0-inf) [24]: 20000 ng·h/mL
- Activity [25]: 1.3%
- pKa [26]: 5.9
- Activity [27]: 0.9%
- pKa [28]: 1.8
- Activity [29]: 7.5%
- solubility [30]: > 631 µg/mL
- Cmax [31]: 254 ng/mL
- fraction unbound at 5 h, 1 µM [32]: 0.04

Structure (SMILES): CCOC(=O)C1=C(CN2CCOC[C@H]2C(=O)O)NC(c2nccs2)=N[C@H]1c1ccc(Cl)c(F)c1
- CC50 at 120 h [1]: 24 µM

Structure (SMILES): COC(=O)C1=C(CN2CCOC[C@H]2C(=O)O)N=C(c2nccs2)N[C@H]1c1ccc(F)cc1Cl
- CC50 at 120 h [1]: > 100 µM
- Activity [2]: 111%

Structure (SMILES): CCOC(=O)C1=C(CN2CCOC[C@H]2C(=O)O)NC(c2nccs2)=N[C@H]1c1cc(F)c(F)c(F)c1
- CC50 at 120 h [1]: > 100 µM
- Activity [2]: 72%

Continued, in another order:

- Activity [2]: 26%
Structure (SMILES): COC(=O)C1=C(CN2CCOC[C@H]2C(=O)O)NC(c2nccs2)=N[C@H]1c1ccc(Br)c(F)c1
- CC50 at 120 h [1]: 76 µM

- Activity [2]: 109%
Structure (SMILES): COC(=O)C1=C(CN2CC(F)(F)C[C@H]2C(=O)O)NC(c2nccs2)=N[C@H]1c1ccc(F)cc1Cl
- CC50 at 120 h [1]: 65 µM

- Activity [2]: 105%
Structure (SMILES): CCOC(=O)C1=C(CN2CCOC[C@H]2C(=O)O)NC(c2nccs2)=N[C@H]1c1ccc(F)c(F)c1F
- CC50 at 120 h [1]: 49 µM

- Activity [2]: 73%
Structure (SMILES): CCOC(=O)C1=C(CN2CCOC[C@H]2C(=O)O)NC(c2nccs2)=N[C@H]1c1ccc(Br)c(F)c1
- CC50 at 120 h [1]: 14 µM

- Activity [2]: 40%
Structure (SMILES): CCOC(=O)C1=C(CN2CCOC[C@H]2C(=O)O)NC(c2nccs2)=N[C@H]1c1ccc(C)c(F)c1
- CC50 at 120 h [1]: 85 µM

- Activity [2]: 123%
Structure (SMILES): CCOC(=O)C1=C(CN2CC(F)(F)C[C@H]2C(=O)O)NC(c2nccs2)=N[C@H]1c1ccc(F)cc1Cl
- CC50 at 120 h [1]: > 100 µM
